Measurements taken from ChEMBL document CHEMBL4673214, “Synthesis and antibacterial bioactivities of cationic deacetyl linezolid amphiphiles” (Eur J Med Chem, 2018).
≈ marks a conversion by molar mass, not a printed value. Calls of active or inactive are those of the source. No cut-off for these calls is given here.

Tests used:
Enterobacteriaceae [1] = assay: Antibacterial activity against NDM1 producing carbapenem-resistant Enterobacteriaceae clinical isolate 5 assessed as reduction in bacterial growth incubated for 16 to 20 hrs by CLSI-based broth microdilution method; type: functional; details: time 16-20 hrs
In short: (§1)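 Clinical isolates tested by broth microdilution in cation-adjusted Mueller-Hinton broth. Cultures grown 4-6 h (~10^8 CFU/mL) were diluted to ~10^6 CFU/mL and mixed 1:1 with compound serial dilutions made from 256 down to 0.5 µg/mL (pre-mixing). Plates held at 37 °C for 16-20 h, then read for growth. Each concentration run in duplicate, whole experiment at least twice.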

Klebsiella pneumoniae [2] = assay: Antibacterial activity against carbapenem-resistant Klebsiella pneumoniae clinical isolate 5 assessed as reduction in bacterial growth incubated for 16 to 20 hrs by CLSI-based broth microdilution method; type: functional; details: time 16-20 hrs; in short: as §1
Cell membrane [3] = assay: Induction of outer membrane permeabilization in Escherichia coli ATCC 25922 at 20 ug/ml measured for 12 mins by NPN dye based fluorescence assay; details: dose 20.0 µg/ml
In short: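 Mid-log E. coli in HEPES/glucose/KCl at ~10^8 CFU/mL was preincubated 40 min with N-phenylnaphthylamine (10 µM stock). Fluorescence (ex 350/em 420 nm) was read for an 8 min baseline, then every 2 min for 12 min after compound at 20 µg/mL final. Water served as control.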

Klebsiella pneumoniae [4] = assay: Antibacterial activity against carbapenem-resistant Klebsiella pneumoniae clinical isolate 7 assessed as reduction in bacterial growth incubated for 16 to 20 hrs by CLSI-based broth microdilution method; type: functional; details: time 16-20 hrs; in short: as §1
Salmonella enterica = assay: Antibacterial activity against Salmonella enterica ATCC 8387 assessed as reduction in bacterial growth incubated for 16 to 20 hrs by CLSI-based broth microdilution method; type: functional; details: time 16-20 hrs
In short: (§2)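 Broth microdilution following CLSI, in cation-adjusted Mueller-Hinton broth. Inoculum from a 4-6 h culture (~10^8 CFU/mL), diluted to ~10^6 CFU/mL. Water stocks were serially diluted in MHB (256 to 0.5 µg/mL) and mixed 1:1 with the inoculum. Plates ran 16-20 h at 37 °C. MIC was read visually. Each concentration was tested in duplicate, and the experiment was repeated at least twice.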

Klebsiella pneumoniae [5] = assay: Antibacterial activity against carbapenem-resistant Klebsiella pneumoniae clinical isolate 6 assessed as reduction in bacterial growth incubated for 16 to 20 hrs by CLSI-based broth microdilution method; type: functional; details: time 16-20 hrs; in short: as §1
Enterococcus faecalis = assay: Antibacterial activity against Enterococcus faecalis ATCC 29212 assessed as reduction in bacterial growth incubated 16 to 20 hrs by CLSI-based broth microdilution method; type: functional; details: time 16-20 hrs; in short: as §2
Klebsiella pneumoniae [6] = assay: Antibacterial activity against carbapenem-resistant Klebsiella pneumoniae clinical isolate 1 assessed as reduction in bacterial growth incubated for 16 to 20 hrs by CLSI-based broth microdilution method; type: functional; details: time 16-20 hrs; in short: as §1
Escherichia coli = assay: Antibacterial activity against Escherichia coli ATCC 25922 assessed as reduction in bacterial growth incubated 16 to 20 hrs by CLSI-based broth microdilution method; type: functional; details: time 16-20 hrs; in short: as §2
Enterobacteriaceae [7] = assay: Antibacterial activity against NDM1 producing carbapenem-resistant Enterobacteriaceae clinical isolate 2 assessed as reduction in bacterial growth incubated for 16 to 20 hrs by CLSI-based broth microdilution method; type: functional; details: time 16-20 hrs; in short: as §1
Cell membrane [8] = assay: Induction of inner membrane permeabilization in Staphylococcus aureus ATCC 29213 at 20 ug/ml measured for 12 mins by propidium iodide staining based fluorescence microscopic analysis; details: dose 20.0 µg/ml
In short: (§3)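 Mid-log bacteria were washed and resuspended at ~10^8 CFU/mL and preincubated with propidium iodide (10 µM stock) for 30 min (S. aureus) or 40 min (E. coli). Fluorescence (ex 535/em 617 nm) was read on a plate for an 8 min baseline, then every 2 min for 12 min after compound at 20 µg/mL final. Water served as control.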

Cell membrane [9] = assay: Induction of cytoplasmic membrane depolarization in Staphylococcus aureus ATCC 29213 at 20 ug/ml measured for 12 mins by DiSC35 dye-based fluorescence assay; type: subcellular; details: dose 20.0 µg/ml
In short: (§4)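 Mid-log bacteria were washed and resuspended at ~10^8 CFU/mL: S. aureus in PBS, E. coli in 5 mM HEPES/5 mM glucose/100 mM KCl (1:1:1). Cells were loaded with diSC35 (10 µM stock) for 30 min (S. aureus) or 40 min (E. coli, plus EDTA). Fluorescence (ex 622/em 670 nm) was read for an 8 min baseline, then every 2 min for 12 min after compound at 20 µg/mL final. Water served as control.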

Klebsiella pneumoniae [10] = assay: Antibacterial activity against carbapenem-resistant Klebsiella pneumoniae clinical isolate 10 assessed as reduction in bacterial growth incubated for 16 to 20 hrs by CLSI-based broth microdilution method; type: functional; details: time 16-20 hrs; in short: as §1
Klebsiella pneumoniae [11] = assay: Antibacterial activity against carbapenem-resistant Klebsiella pneumoniae clinical isolate 3 assessed as reduction in bacterial growth incubated for 16 to 20 hrs by CLSI-based broth microdilution method; type: functional; details: time 16-20 hrs; in short: as §1
Enterobacteriaceae [12] = assay: Antibacterial activity against NDM1 producing carbapenem-resistant Enterobacteriaceae clinical isolate 1 assessed as reduction in bacterial growth incubated for 16 to 20 hrs by CLSI-based broth microdilution method; type: functional; details: time 16-20 hrs; in short: as §1
Cell membrane [13] = assay: Induction of inner membrane permeabilization in Escherichia coli ATCC 25922 at 20 ug/ml measured for 12 mins by propidium iodide staining based fluorescence microscopic analysis; details: dose 20.0 µg/ml; in short: as §3
Klebsiella pneumoniae [14] = assay: Antibacterial activity against carbapenem-resistant Klebsiella pneumoniae clinical isolate 8 assessed as reduction in bacterial growth incubated for 16 to 20 hrs by CLSI-based broth microdilution method; type: functional; details: time 16-20 hrs; in short: as §1
Klebsiella pneumoniae [15] = assay: Antibacterial activity against carbapenem-resistant Klebsiella pneumoniae clinical isolate 9 assessed as reduction in bacterial growth incubated for 16 to 20 hrs by CLSI-based broth microdilution method; type: functional; details: time 16-20 hrs; in short: as §1
Enterobacteriaceae [16] = assay: Antibacterial activity against NDM1 producing carbapenem-resistant Enterobacteriaceae clinical isolate 7 assessed as reduction in bacterial growth incubated for 16 to 20 hrs by CLSI-based broth microdilution method; type: functional; details: time 16-20 hrs; in short: as §1
Enterobacteriaceae [17] = assay: Antibacterial activity against NDM1 producing carbapenem-resistant Enterobacteriaceae clinical isolate 10 assessed as reduction in bacterial growth incubated for 16 to 20 hrs by CLSI-based broth microdilution method; type: functional; details: time 16-20 hrs; in short: as §1
Klebsiella pneumoniae [18] = assay: Antibacterial activity against carbapenem-resistant Klebsiella pneumoniae clinical isolate 2 assessed as reduction in bacterial growth incubated for 16 to 20 hrs by CLSI-based broth microdilution method; type: functional; details: time 16-20 hrs; in short: as §1
Enterobacteriaceae [19] = assay: Antibacterial activity against NDM1 producing carbapenem-resistant Enterobacteriaceae clinical isolate 6 assessed as reduction in bacterial growth incubated for 16 to 20 hrs by CLSI-based broth microdilution method; type: functional; details: time 16-20 hrs; in short: as §1
Cell membrane [20] = assay: Induction of cytoplasmic membrane depolarization in Escherichia coli ATCC 25922 at 20 ug/ml measured for 12 mins by DiSC35 dye-based fluorescence assay; type: subcellular; details: dose 20.0 µg/ml; in short: as §4
Enterobacteriaceae [21] = assay: Antibacterial activity against NDM1 producing carbapenem-resistant Enterobacteriaceae clinical isolate 9 assessed as reduction in bacterial growth incubated for 16 to 20 hrs by CLSI-based broth microdilution method; type: functional; details: time 16-20 hrs; in short: as §1
Klebsiella pneumoniae [22] = assay: Antibacterial activity against carbapenem-resistant Klebsiella pneumoniae clinical isolate 4 assessed as reduction in bacterial growth incubated for 16 to 20 hrs by CLSI-based broth microdilution method; type: functional; details: time 16-20 hrs; in short: as §1
Enterobacteriaceae [23] = assay: Antibacterial activity against NDM1 producing carbapenem-resistant Enterobacteriaceae clinical isolate 3 assessed as reduction in bacterial growth incubated for 16 to 20 hrs by CLSI-based broth microdilution method; type: functional; details: time 16-20 hrs; in short: as §1
Enterobacteriaceae [24] = assay: Antibacterial activity against NDM1 producing carbapenem-resistant Enterobacteriaceae clinical isolate 4 assessed as reduction in bacterial growth incubated for 16 to 20 hrs by CLSI-based broth microdilution method; type: functional; details: time 16-20 hrs; in short: as §1
Enterobacteriaceae [25] = assay: Antibacterial activity against NDM1 producing carbapenem-resistant Enterobacteriaceae clinical isolate 8 assessed as reduction in bacterial growth incubated for 16 to 20 hrs by CLSI-based broth microdilution method; type: functional; details: time 16-20 hrs; in short: as §1
Staphylococcus aureus = assay: Bactericidal activity against early exponential phase of Staphylococcus aureus ATCC 29213 at 4X MIC measured after 6 hrs by time-kill kinetic assay; type: functional, organism-based
In short: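 S. aureus ATCC 29213 overnight culture diluted 1:10,000 in MHB and shaken at 225 rpm, 37 °C for 2 h to early exponential phase. Exposed to compound at 4× MIC in tubes, 37 °C, 225 rpm. Samples spun down, resuspended in PBS, plated as ten-fold dilutions on MHA overnight at 37 °C, and CFU/mL counted. Biological replicates.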

CN[C@H](CC(C)C)C(=O)N[C@H]1C(=O)N[C@@H](CC(N)=O)C(=O)N[C@H]2C(=O)N[C@H]3C(=O)N[C@H](C(=O)N[C@H](C(=O)O)c4cc(O)cc(O)c4-c4cc3ccc4O)[C@H](O)c3ccc(c(Cl)c3)Oc3cc2cc(c3O[C@@H]2O[C@H](CO)[C@@H](O)[C@H](O)[C@H]2O[C@H]2C[C@](C)(N)[C@H](O)[C@H](C)O2)Oc2ccc(cc2Cl)[C@H]1O [VANCOMYCIN]
MIC (Enterobacteriaceae [1]): 64 µg/mL (≈ 44.2 µM) | MIC (Klebsiella pneumoniae [2]): 64 µg/mL (≈ 44.2 µM) | Activity (Cell membrane [3]): inactive | MIC (Klebsiella pneumoniae [4]): > 64 µg/mL | MIC (Salmonella enterica): 32 µg/mL (≈ 22.1 µM) | MIC (Klebsiella pneumoniae [5]): > 64 µg/mL | MIC (Enterococcus faecalis): 2 µg/mL (≈ 1.38 µM) | MIC (Klebsiella pneumoniae [6]): > 64 µg/mL | MIC (Escherichia coli): 64 µg/mL (≈ 44.2 µM) | MIC (Enterobacteriaceae [7]): > 64 µg/mL | Activity (Cell membrane [8]): inactive | Activity (Cell membrane [9]): inactive | MIC (Klebsiella pneumoniae [10]): > 64 µg/mL | MIC (Klebsiella pneumoniae [11]): > 64 µg/mL | MIC (Enterobacteriaceae [12]): > 64 µg/mL | Activity (Cell membrane [13]): inactive | MIC (Klebsiella pneumoniae [14]): > 64 µg/mL | MIC (Klebsiella pneumoniae [15]): 64 µg/mL (≈ 44.2 µM) | MIC (Enterobacteriaceae [16]): 64 µg/mL (≈ 44.2 µM) | MIC (Enterobacteriaceae [17]): > 64 µg/mL | MIC (Klebsiella pneumoniae [18]): > 64 µg/mL | MIC (Enterobacteriaceae [19]): 64 µg/mL (≈ 44.2 µM) | Activity (Cell membrane [20]): inactive | MIC (Enterobacteriaceae [21]): 64 µg/mL (≈ 44.2 µM) | MIC (Klebsiella pneumoniae [22]): 64 µg/mL (≈ 44.2 µM) | MIC (Enterobacteriaceae [23]): > 64 µg/mL | MIC (Enterobacteriaceae [24]): > 64 µg/mL | MIC (Enterobacteriaceae [25]): 64 µg/mL (≈ 44.2 µM) | Activity (Staphylococcus aureus): inactive
